Experimental data as given in ChEMBL document CHEMBL5512625, “Design, synthesis, and biological evaluation of first-in-class indomethacin-based PROTACs degrading SARS-CoV-2 main protease and with broad-spectrum antiviral activity” (Eur J Med Chem, 2024).
Calls of active or inactive are those of the source. The rule behind the calls is not given here.

How the values were obtained:
Format in all cases: cell-based
[1] = biological target: T1, von Hippel-Lindau disease tumor suppressor-SARS-Cov-2 polyprotein (Severe acute respiratory syndrome coronavirus 2) (UniProt P40337+P0DTD1); assay: PROTAC activity at human VHL/FLAG-nsp4-tagged SARS CoV-2 MPro overexpressed in HEK293T cells assessed as protein degradation at 25 uM pretreated for 2 hrs followed by viral protein transfection measured after 24 hrs in presence of VH298 by Western blot analysis; conditions: time 26.0 hrs
T1 sequence (P40337 whole entry, looked up, other chains not shown): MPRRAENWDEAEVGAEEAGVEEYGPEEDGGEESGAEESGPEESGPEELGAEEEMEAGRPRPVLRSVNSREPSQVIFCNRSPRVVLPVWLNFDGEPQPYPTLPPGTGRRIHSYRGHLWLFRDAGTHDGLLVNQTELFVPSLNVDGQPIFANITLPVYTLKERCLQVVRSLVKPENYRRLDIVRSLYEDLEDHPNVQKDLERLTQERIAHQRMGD
Summary of the method: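 293T cells pretreated with compound at 25 µM, with or without 50 µM VHL inhibitor VH298. Cells then transfected to express FLAG-nsp4-Mpro and collected 24 h post-transfection. Mpro detected by Western blot, β-actin as loading control.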

[2] = biological target: Replicase polyprotein 1ab (Severe acute respiratory syndrome coronavirus 2) (UniProt P0DTD1); assay: Effect on catalytic activity of FLAG-nsp4-tagged SARS CoV-2 MPro overexpressed in HEK293T cells pretreated for 2 hrs followed by viral protein transfection measured after 24 hrs by Western blot analysis; conditions: time 26.0 hrs
Summary of the method: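 293T cells pretreated 2 h, then transfected with FLAG-nsp4-Mpro plasmid and kept 24 h with compound. Western blot with anti-Mpro antibody reads cleavage: release of ~34 kDa mature Mpro versus the uncleaved upper band.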

[3] = biological target: T1, von Hippel-Lindau disease tumor suppressor-SARS-Cov-2 polyprotein (Severe acute respiratory syndrome coronavirus 2); assay: PROTAC activity at human VHL/FLAG-nsp4-tagged SARS CoV-2 MPro overexpressed in HEK293T cells assessed as protein degradation at 25 uM pretreated for 2 hrs followed by viral protein transfection measured after 24 hrs by Western blot analysis relative to control; conditions: time 26.0 hrs
Summary of the method: (§1)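 293T cells pretreated 2 h with compound (1–25 µM) or 0.1% DMSO, then transfected with FLAG-nsp4-Mpro plasmid and kept 24 h with compound. Western blot for Mpro with β-actin loading control. Densitometry from 2–3 independent experiments; DC50 by nonlinear regression, plus % degradation at the top concentration.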

[4] = biological target: Replicase polyprotein 1ab (Severe acute respiratory syndrome coronavirus 2) (UniProt P0DTD1); assay: Effect on catalytic activity of FLAG-nsp4-tagged SARS CoV-2 MPro overexpressed in HEK293T cells by FRET assay
[5] = biological target: von Hippel-Lindau disease tumor suppressor-SARS-Cov-2 polyprotein (Severe acute respiratory syndrome coronavirus 2, UniProt P40337+P0DTD1); assay: (§2) PROTAC activity at human VHL/FLAG-nsp4-tagged SARS CoV-2 MPro overexpressed in HEK293T cells assessed as protein degradation pretreated for 2 hrs followed by viral protein transfection measured after 24 hrs by Western blot analysis; summary of the method: as §1
Chain of von Hippel-Lindau disease tumor suppressor-SARS-Cov-2 polyprotein (P40337 whole entry, other chains not shown): as the sequence (P40337 whole entry, looked up, other chains not shown) above

[6] = biological target: T1, von Hippel-Lindau disease tumor suppressor-SARS-Cov-2 polyprotein (Severe acute respiratory syndrome coronavirus 2); assay: PROTAC activity at human VHL/FLAG-nsp4-tagged SARS CoV-2 MPro overexpressed in HEK293T cells assessed as protein degradation at 25 uM pretreated for 2 hrs followed by viral protein transfection measured after 24 hrs by Western blot analysis; conditions: time 26.0 hrs; summary of the method: as §1
[7] = biological target: T1, von Hippel-Lindau disease tumor suppressor-SARS-Cov-2 polyprotein (Severe acute respiratory syndrome coronavirus 2); assay: as §2; conditions: time 26.0 hrs; summary of the method: as §1

SMILES | Activity [1] | Activity [2] | Activity [3] | Activity [4] | DC50 [5] | Activity [6] | Activity [7]
COc1ccc2c(c1)c(CC(=O)N1CCN(CC(=O)N[C@H](C(=O)N3C[C@H](O)C[C@H]3C(=O)N[C@@H](C)c3ccc(-c4scnc4C)cc3)C(C)(C)C)CC1)c(C)n2C(=O)c1ccc(Cl)cc1 | inactive | inactive | 72% | inactive | 7.3 µM | – | –
COc1ccc2c(c1)c(CC(=O)NCCN1CCN(C(=O)CCC(=O)N[C@H](C(=O)N3C[C@@H](O)C[C@H]3C(=O)N[C@@H](C)c3ccc(-c4scnc4C)cc3)C(C)(C)C)CC1)c(C)n2C(=O)c1ccc(Cl)cc1 | – | – | – | – | – | inactive | –
COc1ccc2c(c1)c(CC(=O)NCCCCCCC(=O)N[C@H](C(=O)N1C[C@H](O)C[C@H]1C(=O)N[C@@H](C)c1ccc(-c3scnc3C)cc1)C(C)(C)C)c(C)n2C(=O)c1ccc(Cl)cc1 | – | inactive | – | inactive | – | – | Dose-Dependent Effect
COc1ccc2c(c1)c(CC(=O)NCCN1CCN(C(=O)CCC(=O)N[C@H](C(=O)N3C[C@H](O)C[C@H]3C(=O)N[C@@H](C)c3ccc(-c4scnc4C)cc3)C(C)(C)C)CC1)c(C)n2C(=O)c1ccc(Cl)cc1 | inactive | inactive | 67% | inactive | 18.1 µM | – | –
